# According to ChEMBL document CHEMBL3862019, “Synthesis of novel ethyl 2,4-disubstituted 8-(trifluoromethyl)pyrido[2',3':3,4]pyrazolo[1,5-a]pyrimidine-9-carboxylate derivatives as promising anticancer agents” (Bioorg Med Chem Lett, 2016):
# Activity calls are given as the source filed them. The calls are words filed in the database; no cut-off is given here.
# Legend:
# [1] = Selectivity index, ratio of IC50 for HUVEC to IC50 for human MDA-MB-231 cells
# In short: (§1)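 SI is the IC50 in normal HUVEC divided by the IC50 of the same compound in the cancer cell line.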
# [2] = test system: HeLa; assay: Selectivity index, ratio of IC50 for HUVEC to IC50 for human HeLa cells; in short: as §1
# [3] = Cytotoxicity against human HeLa cells assessed as cell growth inhibition by MTT assay; format: functional, cell-based
# In short: (§2)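 IC50 values were read from dose–response curves for compounds that gave above 60% inhibition in the initial test. HUVEC (ATCC CRL-1730) served as the normal cell line.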
# [4] = Cytotoxicity against human HepG2 cells assessed as cell growth inhibition by MTT assay; format: functional, cell-based; in short: as §2
# [5] = Cytotoxicity against human PC3 cells assessed as cell growth inhibition by MTT assay; format: functional, cell-based; conditions: PC-3; in short: as §2
# [6] = test system: HepG2; assay: Selectivity index, ratio of IC50 for HUVEC to IC50 for human HepG2 cells; in short: as §1
# [7] = Cytotoxicity against HUVEC assessed as cell growth inhibition by MTT assay; format: toxicity, cell-based; conditions: human; in short: as §2
# [8] = test system: PC-3; assay: Selectivity index, ratio of IC50 for HUVEC to IC50 for human PC3 cells; in short: as §1
# [9] = Cytotoxicity against human MDA-MB-231 cells assessed as cell growth inhibition by MTT assay; format: functional, cell-based; in short: as §2
# [10] = target: T1, DNA topoisomerase 1 (Homo sapiens) (UniProt P11387); assay: Inhibition of human DNA TOP1 assessed as suppression of supercoiled plasmid HOT1 relaxation at 10 to 20 uM preincubated with enzyme followed by substrate addition measured after 30 mins by ethidium bromide dye-based agarose gel electrophoresis
# T1 sequence (whole entry): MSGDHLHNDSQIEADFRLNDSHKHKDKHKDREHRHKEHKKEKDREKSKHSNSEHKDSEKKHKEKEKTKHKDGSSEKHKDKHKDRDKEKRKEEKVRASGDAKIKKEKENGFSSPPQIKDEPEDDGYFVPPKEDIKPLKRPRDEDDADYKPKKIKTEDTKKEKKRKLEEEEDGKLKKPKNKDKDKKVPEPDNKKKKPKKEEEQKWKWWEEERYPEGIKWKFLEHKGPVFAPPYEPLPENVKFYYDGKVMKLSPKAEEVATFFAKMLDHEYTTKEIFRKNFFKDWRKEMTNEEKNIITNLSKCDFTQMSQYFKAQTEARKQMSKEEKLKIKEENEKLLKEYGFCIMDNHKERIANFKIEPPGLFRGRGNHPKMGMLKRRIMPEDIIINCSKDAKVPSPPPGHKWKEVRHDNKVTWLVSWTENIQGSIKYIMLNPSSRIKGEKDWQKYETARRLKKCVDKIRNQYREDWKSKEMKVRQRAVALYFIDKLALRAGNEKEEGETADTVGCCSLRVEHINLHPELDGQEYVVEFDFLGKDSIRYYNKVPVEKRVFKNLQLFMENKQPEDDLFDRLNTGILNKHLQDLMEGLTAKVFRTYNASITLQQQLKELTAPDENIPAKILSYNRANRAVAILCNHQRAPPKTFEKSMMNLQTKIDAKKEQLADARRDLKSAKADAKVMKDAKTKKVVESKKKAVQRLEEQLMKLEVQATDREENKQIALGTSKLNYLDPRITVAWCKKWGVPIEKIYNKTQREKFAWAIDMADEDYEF
# In short: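 Supercoiled plasmid pHOT1 was incubated with human topoisomerase I, with compound or camptothecin control at 10 and 20. Relaxation was resolved on a 1% agarose gel run with ethidium bromide, alongside supercoiled and relaxed DNA marker lanes.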
# [11] = Cytotoxicity against HUVEC assessed as cell growth inhibition up to 100 uM by MTT assay; format: toxicity, cell-based; conditions: human
Compound,Ratio IC50 [1],Ratio IC50 [2],IC50 [3] [µM],IC50 [4] [µM],IC50 [5] [µM],Ratio IC50 [6],IC50 [7] [µM],Ratio IC50 [8],IC50 [9] [µM],inhibition [10],Activity [7],Activity [11]
CCOC(=O)c1cc2c(nc1C(F)(F)F)nn1c(-c3c(F)cc(OC)cc3F)cc(-c3cccs3)nc21,4.39,4.54,20.4,23.5,22.8,3.94,92.8,4.07,21.1,–,–,–
CCOC(=O)c1cc2c(nc1C(F)(F)F)nn1ccc(C)nc21,7.7,8.79,10.6,11.8,11.4,7.89,93.2,8.17,12.1,Active,–,–
CCOC(=O)c1cc2c(nc1C(F)(F)F)nn1c(-c3ccc(F)cc3)cc(-c3cccs3)nc21,5.02,5.61,15.3,16.8,15.1,5.11,85.9,5.68,17.1,–,–,–
CCOC(=O)c1cc2c(nc1C(F)(F)F)nn1c(-c3ccccc3C)cc(-c3cccs3)nc21,–,–,–,–,–,–,–,–,–,–,Non-Toxic,–
CCOC(=O)c1cc2c(nc1C(F)(F)F)nn1c(-c3ccc(OC)cc3)cc(-c3ccc(OC)cc3)nc21,–,–,–,–,–,–,–,–,–,–,Non-Toxic,–
CCOC(=O)c1cc2c(nc1C(F)(F)F)nn1c(C(F)(F)F)cc(C)nc21,3.62,3.44,25.6,–,–,–,88.2,–,24.3,–,–,–
O=c1[nH]cc(F)c(=O)[nH]1 [FLUOROURACIL],41.89,49.75,1.6,1.8,1.8,44.22,79.6,44.22,1.9,–,–,–
CCOC(=O)c1cc2c(nc1C(F)(F)F)nn1c(-c3ccc(Cl)cc3)cc(-c3ccccc3)nc21,–,–,–,–,–,–,–,–,–,–,Non-Toxic,–
CCOC(=O)c1cc2c(nc1C(F)(F)F)nn1c(CC)cc(CC)nc21,–,–,–,–,–,–,–,–,–,–,–,Non-Toxic
CCOC(=O)c1cc2c(nc1C(F)(F)F)nn1c(-c3ccc(OC(F)(F)F)cc3)cc(-c3cccs3)nc21,5.22,5.58,16.1,12.6,11.9,7.13,89.9,7.55,17.2,–,–,–
CCOC(=O)c1cc2c(nc1C(F)(F)F)nn1c(-c3ccc(F)cc3)cc(-c3ccc(OC)cc3)nc21,5.02,5.46,15.8,16.1,15.9,5.36,86.4,5.43,17.2,–,–,–
CCOC(=O)c1cc2c(nc1C(F)(F)F)nn1c(C)cc(C)nc21,4.93,5.45,18.2,21.2,22.1,4.67,99.2,4.48,20.1,–,–,–
CCOC(=O)c1cc2c(nc1C(F)(F)F)nn1c(-c3ccc(OC)cc3)cc(-c3ccccc3)nc21,–,–,–,–,–,–,–,–,–,–,Non-Toxic,–
CCOC(=O)c1cc2c(nc1C(F)(F)F)nn1c(-c3ccccc3)cc(C)nc21,3.18,3.05,29.8,–,–,–,91.1,–,28.6,–,–,–
CCOC(=O)c1cc2c(nc1C(F)(F)F)nn1c(-c3ccc[nH]3)cc(-c3ccccc3)nc21,9.24,7.26,13.1,14.8,12.1,6.43,95.2,7.86,10.3,Active,–,–
CCOC(=O)c1cc2c(nc1C(F)(F)F)nn1c(-c3ccc([N+](=O)[O-])cc3)cc(-c3ccccc3)nc21,7.44,4.98,18.2,14.2,16.3,6.39,90.8,5.57,12.2,–,–,–
